The record followed here is ChEMBL document CHEMBL2434898, “New β-phospholactam as a carbapenem transition state analog: Synthesis of a broad-spectrum inhibitor of metallo-β-lactamases” (Bioorg Med Chem Lett, 2013).

Calls of active or inactive are those of the source. No cut-off for these calls is given here.

The nature of experiment [1]: Activation of metallo-beta-lactamase CcrA (unknown origin) assessed as hydrolysis of nitrocefin at 100 uM by spectrophotometry. In a few lines: (§1)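 Purified metallo-β-lactamases (subclass B1: IMP-1, CcrA, Bla2, NDM-1; B3: L1) were mixed with inhibitor dissolved in DMSO with no pre-incubation before the hydrolysis assay. Activity is reported as percent inhibition.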

A short description of experiment [2]: Inhibition of Metallo-beta-lactamase Bla2 (unknown origin) assessed as inhibition of nitrocefin hydrolysis at 100 uM by spectrophotometry. The method in brief:
as §1

Experiment [3] is described as follows: Inhibition of Metallo-beta-lactamase CcrA (unknown origin) assessed as inhibition of nitrocefin hydrolysis preincubated at 100 uM for 30 mins before substrate addition by spectrophotometry. The method in brief: (§2)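 Each enzyme (IMP-1, CcrA, Bla2, NDM-1 of subclass B1; L1 of B3) was pre-incubated with inhibitor in DMSO for 30 min, then substrate hydrolysis was measured. Results are given as percent inhibition.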

The nature of experiment [4]: Inhibition of Metallo-beta-lactamase IMP-1 (unknown origin) assessed as inhibition of nitrocefin hydrolysis preincubated at 100 uM before substrate addition by spectrophotometry. The settings on record: TDE = time-dependent effect.
Experiment [5] can be described thus: Inhibition of metallo-beta-lactamase L1 (unknown origin) assessed as inhibition of nitrocefin hydrolysis preincubated at 100 uM for 30 mins before substrate addition by spectrophotometry. In a few lines:
as §2

The nature of experiment [6]: Inhibition of Metallo-beta-lactamase IMP-1 (unknown origin) assessed as inhibition of nitrocefin hydrolysis at 100 uM by spectrophotometry. The method in brief:
as §1

A short description of experiment [7]: Inhibition of Metallo-beta-lactamase Bla2 (unknown origin) assessed as inhibition of nitrocefin hydrolysis preincubated at 100 uM for 30 mins before substrate addition by spectrophotometry. In a few lines: as §2
A short description of experiment [8]: Activation of metallo-beta-lactamase NDM1 (unknown origin) assessed as hydrolysis of nitrocefin at 100 uM by spectrophotometry. In a few lines:
as §1

Experiment [9] in a line: Inhibition of Metallo-beta-lactamase NDM1 (unknown origin) assessed as inhibition of nitrocefin hydrolysis preincubated at 100 uM for 30 mins before substrate addition by spectrophotometry. In a few lines:
as §2

Experiment [10] can be described thus: Inhibition of Metallo-beta-lactamase L1 (unknown origin) assessed as inhibition of nitrocefin hydrolysis at 100 uM by spectrophotometry. The method in brief: as §1
Experiment [11] can be described thus: Inhibition of Metallo-beta-lactamase NDM1 (unknown origin) assessed as inhibition of nitrocefin hydrolysis preincubated at 100 uM before substrate addition by spectrophotometry. The settings on record: TDE = time-dependent effect.
The nature of experiment [12]: Inhibition of metallo-beta-lactamase L1 (unknown origin) assessed as inhibition of nitrocefin hydrolysis preincubated at 100 before substrate addition by spectrophotometry. The settings on record: TDE = time-dependent effect.
Experiment [13] in a line: Inhibition of Metallo-beta-lactamase IMP-1 (unknown origin) assessed as inhibition of nitrocefin hydrolysis preincubated at 100 uM for 30 mins before substrate addition by spectrophotometry. In a few lines:
as §2

Experiment [14] is described as follows: Inhibition of Metallo-beta-lactamase CcrA (unknown origin) assessed as inhibition of nitrocefin hydrolysis preincubated at 100 uM before substrate addition by spectrophotometry. The settings on record: TDE = time-dependent effect.
Experiment [15] in a line: Inhibition of Metallo-beta-lactamase Bla2 (unknown origin) assessed as inhibition of nitrocefin hydrolysis preincubated at 100 uM before substrate addition by spectrophotometry. The settings on record: TDE = time-dependent effect.

Broadly, the inhibition is how much of the control response was suppressed. As for `CC(=O)OC1C2CCC(C(=O)O)N2P1(=O)O` (stereo not given), the outcome in [1] and in [8] was Active. Also, the inhibition in [2] was 22%; in experiment [3] it was 69%; in experiment [4], “tde”; in experiment [5] it was 70%; in experiment [6] it was 48%; in experiment [7], 94%. Moreover, the inhibition is 53% in [9]; 37% in experiment [10]; “tde” in [11]; “tde” in [12]; 70% in experiment [13]; “tde” in [14]. Besides, the inhibition result in [15] was “tde”.
